Active and inactive are the calls of the source. The calls are words filed in the database; no cut-off is given here.
Legend:
[1] = Antiproliferative activity against rat A7r5 cells assessed as reduction in cell viability after 24 hrs by MTT assay; details: A7R5, 24 h
[2] = tested on: A7R5; assay: Induction of cell cycle arrest in rat A7r5 cells assessed as accumulation of cells at G0/G1 phase at 3 to 9 uM after 18 hrs by PI/RNase A staining based flow cytometric analysis; format: functional; details: dose 3-9 µM
[3] = tested on: A7R5; assay: Induction of apoptosis in rat A7r5 cells assessed as effect on Bax protein expression at 3 to 9 uM after 24 hrs by Western blot analysis; format: functional, cell-based; details: dose 3-9 µM
How it was run: (§1)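 Bax and Bcl-2 in A7r5 cells are immunoblotted after treatment (3, 6 and 9 μM, 24 h) in culture medium. Lysis in SDS/DTT/Tris buffer pH 6.8 at 95 °C, then SDS-PAGE and PVDF. Bands are given relative to the 10% FBS control, and the Bax/Bcl-2 ratio is computed. Triplicate; one-way ANOVA.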

[4] = tested on: A7R5; assay: Induction of apoptosis in rat A7r5 cells assessed as effect on Bcl2 protein expression at 3 to 9 uM after 24 hrs by Western blot analysis; format: functional, cell-based; details: dose 3-9 µM; how it was run: as §1
[5] = tested on: A7R5; assay: Induction of apoptosis in rat A7r5 cells assessed as effect on Bax/Bcl2 expression ratio at 3 to 9 uM measured after 24 hrs by Western blot analysis; format: functional, cell-based; details: dose 3-9 µM; how it was run: as §1
[6] = tested on: A7R5; assay: Induction of apoptosis in rat A7r5 cells assessed as change in sub-G1 phase at 3 to 9 uM after 24 hrs by PI/RNase A staining based flow cytometric analysis; format: functional, cell-based; details: dose 3-9 µM
How it was run: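 A7r5 cells were plated at 1.0 × 10^5 per 10 cm dish and exposed to graded concentrations in DMEM with 10% FBS. They were trypsinized, fixed in ice-cold 70% ethanol overnight at −20 °C, then stained with PI/Triton X-100/RNase A at 37 °C for at least 30 min in the dark. Sub-G1, G0/G1, S and G2/M fractions were read by FACScan. Control: 10% FBS; n = 3.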

[7] = tested on: Rattus norvegicus; assay: Inhibition of neointima formation index of injured vessel in rat model of balloon injury induced neointimal hyperplasia at 3 to 6 uM administered as extravascular treatment and measured after 2 weeks by hematoxylin and eosin Y staining based histopathological analysis; format: functional; details: dose 3-6 µM
How it was run: (§2)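 Male rats (3–4 months, 300–350 g) were randomized into four groups: sham, balloon injury + PBS, and balloon injury + 3 μM or 6 μM compound. PBS or compound was given extravascularly in ice-cold 30% (w/v) pluronic F-127 gel. Arterial sections 5–10 μm thick (6 per block) were stained with hematoxylin and eosin Y. Intima, media and lumen areas and the intima/media ratio were measured by image analysis.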

[8] = tested on: Rattus norvegicus; assay: Reduction in ADAM15 protein expression in VSMCs and injured arteries in rat model of balloon injury induced neointimal hyperplasia at 3 to 6 uM administered as extravascular treatment and measured after 2 weeks by Western blot analysis; format: functional; details: dose 3-6 µM
[9] = target: T1, Disintegrin and metalloproteinase domain-containing protein 15 (Rattus norvegicus) (UniProt Q9QYV0); assay: Inhibition of ADAM15-mediated FAK phosphorylation in rat A7r5 cells at 3 to 9 uM after 24 hrs by western blot analysis; format: cell-based; details: dose 3-9 µM
T1 sequence (whole entry): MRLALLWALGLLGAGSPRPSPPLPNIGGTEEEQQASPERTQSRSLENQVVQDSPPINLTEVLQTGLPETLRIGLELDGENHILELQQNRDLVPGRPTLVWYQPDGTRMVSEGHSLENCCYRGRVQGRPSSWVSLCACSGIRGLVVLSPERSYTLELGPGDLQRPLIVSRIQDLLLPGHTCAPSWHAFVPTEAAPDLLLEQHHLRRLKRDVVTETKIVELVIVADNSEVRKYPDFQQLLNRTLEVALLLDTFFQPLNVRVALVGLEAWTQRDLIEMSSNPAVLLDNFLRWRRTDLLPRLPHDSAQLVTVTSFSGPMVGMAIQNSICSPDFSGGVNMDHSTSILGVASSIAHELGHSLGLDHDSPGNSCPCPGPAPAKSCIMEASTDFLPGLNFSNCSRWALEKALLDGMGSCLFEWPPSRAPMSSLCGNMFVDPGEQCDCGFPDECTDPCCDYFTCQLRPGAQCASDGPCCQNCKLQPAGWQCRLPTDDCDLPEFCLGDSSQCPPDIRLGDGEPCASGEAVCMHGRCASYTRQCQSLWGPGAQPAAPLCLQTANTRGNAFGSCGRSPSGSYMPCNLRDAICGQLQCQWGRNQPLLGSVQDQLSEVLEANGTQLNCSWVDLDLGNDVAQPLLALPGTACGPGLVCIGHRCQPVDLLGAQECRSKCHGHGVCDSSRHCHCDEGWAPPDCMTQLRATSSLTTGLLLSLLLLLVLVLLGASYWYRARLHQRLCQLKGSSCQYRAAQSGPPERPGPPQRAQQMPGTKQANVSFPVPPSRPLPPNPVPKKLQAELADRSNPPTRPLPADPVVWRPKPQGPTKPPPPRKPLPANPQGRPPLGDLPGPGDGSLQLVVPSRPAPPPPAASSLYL
How it was run: (§3)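 A7r5 rat aortic smooth muscle cells (DMEM, 10% FBS, 37 °C, 5% CO2) treated with 3, 6 or 9 μM in culture medium for 24 h. Lysed in 2% SDS/50 mM DTT/62.5 mM Tris-HCl pH 6.8 at 95 °C for 5 min. SDS-PAGE, PVDF transfer, 5% milk block, HRP secondary. Band expressed as % of control; mean ± SD, n = 3, one-way ANOVA.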

[10] = tested on: A7R5; assay: Down regulation of ERK2 expression in rat A7r5 cells at 3 to 9 uM after 24 hrs by Western blot analysis; format: functional, cell-based; details: dose 3-9 µM; how it was run: as §3
[11] = tested on: A7R5; assay: Down regulation of AKT expression in rat A7r5 cells at 3 to 9 uM after 24 hrs by Western blot analysis; format: functional, cell-based; details: dose 3-9 µM; how it was run: as §3
[12] = tested on: A7R5; assay: Down regulation of ADAM15 protein translational level in rat A7r5 cells at 9 uM after 24 hrs by Western blot analysis; format: functional, cell-based; how it was run: as §3
[13] = tested on: A7R5; assay: Down regulation of FAK expression in rat A7r5 cells at 3 to 9 uM after 24 hrs by Western blot analysis; format: functional, cell-based; details: dose 3-9 µM; how it was run: as §3
[14] = tested on: A7R5; assay: Down regulation of PI3K expression in rat A7r5 cells at 3 to 9 uM after 24 hrs by Western blot analysis; format: functional, cell-based; details: dose 3-9 µM; how it was run: as §3
[15] = tested on: A7R5; assay: Down regulation of ERK1 expression in rat A7r5 cells at 3 to 9 uM after 24 hrs by Western blot analysis; format: functional, cell-based; details: dose 3-9 µM; how it was run: as §3
[16] = tested on: A7R5; assay: Inhibition of cell migration in rat A7r5 cells at 6 to 9 uM after 16 hrs by crystal violet staining based transwell assay; format: functional; details: dose 6-9 µM
How it was run: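 Transwell, 8 μm pore: 1.2 × 10^4 A7r5 cells in the upper chamber attach for 2 h. The upper chamber then receives serum-free medium with compound, and the lower chamber 10% FBS medium with compound, for 16 h at 37 °C. Cells are fixed in formaldehyde, stained with crystal violet and counted in five random fields. Migration is given as % of control cell number.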

[17] = tested on: A7R5; assay: Inhibition of cell migration in rat A7r5 cells at 9 uM after 18 hrs by scratch wound healing assay; format: functional, cell-based
[18] = tested on: A7R5; assay: Down regulation of MMP-2 expression in rat A7r5 cells at 3 to 9 uM after 24 hrs by Western blot analysis; format: functional, cell-based; details: dose 3-9 µM; how it was run: as §3
[19] = tested on: A7R5; assay: Down regulation of MMP-9 expression in rat A7r5 cells at 3 to 9 uM after 24 hrs by Western blot analysis; format: functional, cell-based; details: dose 3-9 µM; how it was run: as §3
[20] = target: T1, Disintegrin and metalloproteinase domain-containing protein 15 (Rattus norvegicus); assay: Inhibition of ADAM15-mediated MMP-9 activity in rat A7r5 cells at 6 uM after 24 hrs by gelatin zymography; format: cell-based
How it was run: (§4)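 Conditioned medium came from A7r5 cells (1.0 × 10^5 per 10 cm dish) held 24 h with the compound in DMEM/10% FBS. It ran under nonreducing conditions on 10% SDS-PAGE with 0.1% gelatin. Gels were washed in 2.5% Triton X-100 for 1 h, developed at 37 °C in pH 8.0 Tris/10 mM CaCl2 buffer, then Coomassie stained and destained. Clear bands were quantified as % of control; n = 3.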

[21] = target: T1, Disintegrin and metalloproteinase domain-containing protein 15 (Rattus norvegicus); assay: Inhibition of ADAM15-mediated MMP-9 activity in rat A7r5 cells at 9 uM after 24 hrs by gelatin zymography; format: cell-based; how it was run: as §4
[22] = target: T1, Disintegrin and metalloproteinase domain-containing protein 15 (Rattus norvegicus); assay: Inhibition of ADAM15-mediated PI3K phosphorylation in rat A7r5 cells at 3 to 9 uM after 24 hrs by western blot analysis; format: cell-based; details: dose 3-9 µM; how it was run: as §3
[23] = target: T1, Disintegrin and metalloproteinase domain-containing protein 15 (Rattus norvegicus); assay: Inhibition of ADAM15-mediated AKT phosphorylation in rat A7r5 cells at 3 to 9 uM after 24 hrs by western blot analysis; format: cell-based; details: dose 3-9 µM; how it was run: as §3
[24] = target: T1, Disintegrin and metalloproteinase domain-containing protein 15 (Rattus norvegicus); assay: Inhibition of ADAM15-mediated ERK phosphorylation in rat A7r5 cells at 3 to 9 uM after 24 hrs by western blot analysis; format: cell-based; details: dose 3-9 µM; how it was run: as §3
[25] = Inhibition of neointima formation of injured vessel in rat model of balloon injury induced neointimal hyperplasia assessed as area of intima at 3 uM administered as extravascular treatment and measured after 2 weeks by hematoxylin and eosin Y staining based histopathological analysis (reference value: 3346.4 +/-556.7 um2); format: functional; how it was run: as §2
[26] = Inhibition of neointima formation of injured vessel in rat model of balloon injury induced neointimal hyperplasia assessed as area of media at 3 uM administered as extravascular treatment and measured after 2 weeks by hematoxylin and eosin Y staining based histopathological analysis (reference value: 1462.7 +/-393.9 um2); format: functional; how it was run: as §2
[27] = Inhibition of neointima formation of injured vessel in rat model of balloon injury induced neointimal hyperplasia assessed as area of lumen at 3 uM administered as extravascular treatment and measured after 2 weeks by hematoxylin and eosin Y staining based histopathological analysis (reference value: 6809.1 +/-820.8 um2); format: functional; how it was run: as §2
[28] = Inhibition of neointima formation of injured vessel in rat model of balloon injury induced neointimal hyperplasia assessed as ratio of area of intima-to-media at 3 uM administered as extravascular treatment and measured after 2 weeks by hematoxylin and eosin Y staining based histopathological analysis (reference value: 1.98 +/-0.36); format: functional; how it was run: as §2
[29] = Inhibition of neointima formation of injured vessel in rat model of balloon injury induced neointimal hyperplasia assessed as area of intima at 6 uM administered as extravascular treatment and measured after 2 weeks by hematoxylin and eosin Y staining based histopathological analysis (reference value: 3346.4 +/-556.7 um2); format: functional; how it was run: as §2
[30] = Inhibition of neointima formation of injured vessel in rat model of balloon injury induced neointimal hyperplasia assessed as area of media at 6 uM administered as extravascular treatment and measured after 2 weeks by hematoxylin and eosin Y staining based histopathological analysis (reference value: 1462.7 +/-393.9 um2); format: functional; how it was run: as §2
[31] = Inhibition of neointima formation of injured vessel in rat model of balloon injury induced neointimal hyperplasia assessed as area of lumen at 6 uM administered as extravascular treatment and measured after 2 weeks by hematoxylin and eosin Y staining based histopathological analysis (reference value: 6809.1 +/-820.8 um2); format: functional; how it was run: as §2
[32] = Inhibition of neointima formation of injured vessel in rat model of balloon injury induced neointimal hyperplasia assessed as ratio of area of intima-to-media at 6 uM administered as extravascular treatment and measured after 2 weeks by hematoxylin and eosin Y staining based histopathological analysis (reference value: 1.98 +/-0.36); format: functional; how it was run: as §2

SMILES: CO[C@]1(CC[C@@H](C)CO[C@@H]2O[C@H](CO)[C@@H](O)[C@H](O)[C@H]2O)O[C@H]2C[C@H]3[C@@H]4CC=C5C[C@@H](O[C@@H]6O[C@H](CO)[C@@H](O[C@@H]7O[C@@H](C)[C@H](O)[C@@H](O)[C@H]7O)[C@H](O)[C@H]6O[C@@H]6O[C@@H](C)[C@H](O)[C@@H](O)[C@H]6O)CC[C@]5(C)[C@H]4CC[C@]3(C)[C@H]2[C@@H]1C [METHYLPROTODIOSCIN]
- IC50 [1]: 9 µM
- Activity [2]: Active
- Activity [3]: inactive
- Activity [4]: inactive
- Activity [5]: inactive
- Activity [6]: inactive
- inhibition [7]: Active
- inhibition [8]: Active
- inhibition [9]: Active
- inhibition [10]: Active
- inhibition [11]: Active
- inhibition [12]: Active
- inhibition [13]: Active
- inhibition [14]: Active
- inhibition [15]: Active
- inhibition [16]: Active
- inhibition [17]: Active
- inhibition [18]: Active
- inhibition [19]: Active
- inhibition [20]: Active
- inhibition [21]: Active
- inhibition [22]: Active
- inhibition [23]: Active
- inhibition [24]: Active
- Activity [25]: 1828.4 um2
- Activity [26]: 1902 um2
- Activity [27]: 4730.4 um2
- Ratio [28]: 0.92
- Activity [29]: 912.4 um2
- Activity [30]: 1164.2 um2
- Activity [31]: 3076.6 um2
- Ratio [32]: 0.34

From ChEMBL document CHEMBL4715718, “Methyl Protodioscin, a Steroidal Saponin, Inhibits Neointima Formation in Vitro and in Vivo” (J Nat Prod, 2016)
